Experimental data from ChEMBL document CHEMBL3603803, “Design and synthesis of dithiocarbamate linked β-carboline derivatives: DNA topoisomerase II inhibition with DNA binding and apoptosis inducing ability” (Bioorg Med Chem, 2015).
pIC50: −log10 of the molar value. Activity calls are given as the source filed them. No cut-off for these calls is given here.

Assays:
DU-145 [1] = assay: Cell cycle arrest in human DU145 cells assessed as accumulation at S phase at 1 uM after 48 hrs by propidium iodide staining-based flow cytometric analysis (reference value: 4.02%); assay type: functional
Calf thymus DNA [2] = assay: Stabilization of calf thymus DNA at 1:2 DNA to compound molar ratio by CD spectroscopic analysis; assay type: nucleic-acid assay; details: Bos taurus
Outline: (§1)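 CD spectra of CT-DNA with compound added at 10 µM to equal CT-DNA concentration (1:1), then raised to 1:2 DNA:ligand; positive band at 275 nm monitored.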

Calf thymus DNA [3] = assay: Stabilization of calf thymus DNA at 1:1 DNA to compound molar ratio by CD spectroscopic analysis; assay type: nucleic-acid assay; details: Bos taurus; outline: as §1
DU-145 [4] = assay: Induction of apoptosis in human DU145 cells assessed as necrotic cells at 0.5 uM after 48 hrs by annexin V-FITC/propidium iodide staining-based flow cytometric analysis (reference value: 0.1%); assay type: functional
[5] = molecular target: T1, DNA topoisomerase II (Homo sapiens) (UniProt P11388+Q02880); assay: Interfacial poisoning activity at DNA-topoisomerase 2 (unknown origin) using catenated kDNA as substrate assessed as linear DNA formation at 1 to 100 uM after 30 mins by agarose gel electrophoresis; assay type: protein assay
Outline: (§2)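 Catenated DNA incubated with topo II and compound at 1, 10 and 100 µM; gel products scored for linear DNA (poison type) versus nicked circular/relaxed DNA retained in wells (catalytic inhibitor type); etoposide at 1, 10, 100 µM as control.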

MCF7 = assay: Cytotoxicity against human MCF7 cells after 48 hrs by MTT assay; assay type: functional, cell-based; details: MCF7, 48 h
Outline: (§3)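 Human cancer cell lines (A549 lung, MCF-7 breast, DU-145 prostate, HeLa cervical) exposed to compounds for 48 h; 50% inhibitory concentration derived, average of three individual experiments; doxorubicin reference agent.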

DU-145 [6] = assay: Induction of apoptosis in human DU145 cells assessed as viable cells at 1 uM after 48 hrs by annexin V-FITC/propidium iodide staining-based flow cytometric analysis (reference value: 97.95%); assay type: functional; details: DU-145, 48 h, read-out: Activity
HeLa = assay: Cytotoxicity against human HeLa cells after 48 hrs by MTT assay; assay type: functional, cell-based; outline: as §3
DU-145 [7] = assay: Cell cycle arrest in human DU145 cells assessed as accumulation at G2/M phase at 1 uM after 48 hrs by propidium iodide staining-based flow cytometric analysis (reference value: 1.97%); assay type: functional
DU-145 [8] = assay: Induction of apoptosis in human DU145 cells assessed as early apoptotic cells at 1 uM after 48 hrs by annexin V-FITC/propidium iodide staining-based flow cytometric analysis (reference value: 0.43%); assay type: functional
DU-145 [9] = assay: Cell cycle arrest in human DU145 cells assessed as accumulation at G0/G1 phase at 1 uM after 48 hrs by propidium iodide staining-based flow cytometric analysis (reference value: 85.94%); assay type: functional
DU-145 [10] = assay: Cell cycle arrest in human DU145 cells assessed as accumulation at subG1 phase at 1 uM after 48 hrs by propidium iodide staining-based flow cytometric analysis (reference value: 6.52%); assay type: functional
DU-145 [11] = assay: Induction of apoptosis in human DU145 cells assessed as late apoptotic cells at 1 uM after 48 hrs by annexin V-FITC/propidium iodide staining-based flow cytometric analysis (reference value: 1.52%); assay type: functional
DU-145 [12] = assay: Induction of apoptosis in human DU145 cells assessed as viable cells at 0.5 uM after 48 hrs by annexin V-FITC/propidium iodide staining-based flow cytometric analysis (reference value: 97.95%); assay type: functional; details: DU-145, 48 h, read-out: Activity
A549 = assay: Cytotoxicity against human A549 cells after 48 hrs by MTT assay; assay type: functional, cell-based; details: A549, 48 h; outline: as §3
Calf thymus DNA [13] = assay: Induction of DNA intercalation of calf thymus DNA at 10 uM by spectrofluorimetric analysis; assay type: nucleic-acid assay; details: Bos taurus
Outline: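 Fluorescence titration: CT-DNA added to compound solution and quenching of compound emission peak monitored (617 or 567 nm, depending on compound).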

DU-145 [14] = assay: Induction of apoptosis in human DU145 cells assessed as late apoptotic cells at 0.5 uM after 48 hrs by annexin V-FITC/propidium iodide staining-based flow cytometric analysis (reference value: 1.52%); assay type: functional
DU-145 [15] = assay: Induction of apoptosis in human DU145 cells assessed as necrotic cells at 1 uM after 48 hrs by annexin V-FITC/propidium iodide staining-based flow cytometric analysis (reference value: 0.1%); assay type: functional
DU-145 [16] = assay: Cell cycle arrest in human DU145 cells assessed as accumulation at S phase at 0.5 uM after 48 hrs by propidium iodide staining-based flow cytometric analysis (reference value: 4.02%); assay type: functional
DU-145 [17] = assay: Cell cycle arrest in human DU145 cells assessed as accumulation at subG1 phase at 0.5 uM after 48 hrs by propidium iodide staining-based flow cytometric analysis (reference value: 6.52%); assay type: functional
DU-145 [18] = assay: Cell cycle arrest in human DU145 cells assessed as accumulation at G0/G1 phase at 0.5 uM after 48 hrs by propidium iodide staining-based flow cytometric analysis (reference value: 85.94%); assay type: functional
Calf thymus DNA [19] = assay: Induction of DNA intercalation of calf thymus DNA at 1 uM by UV-vis spectrophotometric analysis; assay type: nucleic-acid assay; details: Bos taurus
DU-145 [20] = assay: Induction of apoptosis in human DU145 cells assessed as wrinkled cells at 0.5 uM after 48 hrs by Hoechst 33258 staining-based confocal microscopic analysis; assay type: functional, cell-based
Outline: (§4)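 Hoechst H33258 staining of treated DU-145 cells at 0.5 µM; apoptotic cells (apoptotic bodies, condensation, nuclear fragmentation) counted by manual field quantification under the microscope, compared with control.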

DU-145 [21] = assay: Cytotoxicity against human DU145 cells after 48 hrs by MTT assay; assay type: functional, cell-based; details: DU-145, 48 h; outline: as §3
Calf thymus DNA [22] = assay: Binding affinity to calf thymus DNA surface at 1 uM by UV-vis spectrophotometric analysis; assay type: nucleic-acid assay; details: Bos taurus
DU-145 [23] = assay: Induction of apoptosis in human DU145 cells assessed as DNA fragmented cells at 0.5 uM after 48 hrs by Hoechst 33258 staining-based confocal microscopic analysis; assay type: functional, cell-based; outline: as §4
DU-145 [24] = assay: Induction of apoptosis in human DU145 cells assessed as early apoptotic cells at 0.5 uM after 48 hrs by annexin V-FITC/propidium iodide staining-based flow cytometric analysis (reference value: 0.43%); assay type: functional
DU-145 [25] = assay: Cell cycle arrest in human DU145 cells assessed as accumulation at G2/M phase at 0.5 uM after 48 hrs by propidium iodide staining-based flow cytometric analysis (reference value: 1.97%); assay type: functional
[26] = molecular target: T1, DNA topoisomerase II (Homo sapiens); assay: Inhibition of DNA-topoisomerase 2 catalytic activity (unknown origin) using catenated kDNA as substrate assessed as formation of nicked circular and relaxed DNA at 1 to 100 uM after 30 mins by agarose gel electrophoresis; assay type: protein assay; outline: as §2

In the case of `CSC(=S)NCc1cc2c3ccccc3n(C)c2c(-c2ccc(C(F)(F)F)cc2)n1`, the Activity (DU-145 [1]) was 5.31%, the Activity (Calf thymus DNA [2]) was “Active” and the Activity (Calf thymus DNA [3]) was “Active”. For the same compound, the Activity (DU-145 [4]) was 0.93%, the Activity [5] was “Active” and the pIC50 (MCF7) was 5.96. The viability at 1 µM (DU-145 [6]) was 75%, the pIC50 (HeLa) was 5.83 and the Activity (DU-145 [7]) was 5.36%. The Activity (DU-145 [8]) was 2.18%, the Activity (DU-145 [9]) was 70.81% and the Activity (DU-145 [10]) was 18.6%. For the same compound, the Activity (DU-145 [11]) was 21.19%, the viability at 0.5 µM (DU-145 [12]) was 81.5% and the pIC50 (A549) was 5.45. For the same compound, the Activity (Calf thymus DNA [13]) was “Active”, the Activity (DU-145 [14]) was 13.7% and the Activity (DU-145 [15]) was 1.65%. The Activity (DU-145 [16]) was 5.18%, the Activity (DU-145 [17]) was 10.12% and the Activity (DU-145 [18]) was 78.9%. For the same compound, the Activity (Calf thymus DNA [19]) was “Active”, the Activity (DU-145 [20]) was “Active” and the pIC50 (DU-145 [21]) was 6.10. The Activity (Calf thymus DNA [22]) was “Active”, the Activity (DU-145 [23]) was “Active” and the Activity (DU-145 [24]) was 3.82%. For the same compound, the Activity (DU-145 [25]) was 3.73%.

With `CSC(=S)NCc1cc2c([nH]c3ccccc32)c(-c2ccc(F)cc2)n1` the Activity (DU-145 [1]) was 3.34%, the Activity (Calf thymus DNA [2]) was “Active” and the Activity (Calf thymus DNA [3]) was “Active”. The Activity (DU-145 [4]) was 0.14%, the inhibition [26] was “Active” and the pIC50 (MCF7) was 5.61. For the same compound, the viability at 1 µM (DU-145 [6]) was 80%, the pIC50 (HeLa) was 5.46 and the Activity (DU-145 [7]) was 2.33%. For the same compound, the Activity (DU-145 [8]) was 4.4%, the Activity (DU-145 [9]) was 75.52% and the Activity (DU-145 [10]) was 15.61%. The Activity (DU-145 [11]) was 14.68%, the viability at 0.5 µM (DU-145 [12]) was 94.6% and the pIC50 (A549) was 5.36. For the same compound, the Activity (Calf thymus DNA [13]) was “Active”, the Activity (DU-145 [14]) was 4.17% and the Activity (DU-145 [15]) was 0.96%. It also gave an Activity (DU-145 [16]) of 3.36%, an Activity (DU-145 [17]) of 7.34% and an Activity (DU-145 [18]) of 84.83%. The Activity (Calf thymus DNA [19]) was “Active”, the Activity (DU-145 [20]) was “Active” and the pIC50 (DU-145 [21]) was 5.87. The Activity (Calf thymus DNA [22]) was “Active”, the Activity (DU-145 [23]) was “Active” and the Activity (DU-145 [24]) was 1.07%. It also gave an Activity (DU-145 [25]) of 1.98%.
